Reference: ChEMBL document CHEMBL3627702, “Navigating CYP1A Induction and Arylhydrocarbon Receptor Agonism in Drug Discovery. A Case History with S1P1 Agonists” (J Med Chem, 2015)

What was measured:
[1] = tested on: CYP1A1; test: Induction of CYP1A1 mRNA expression in Sprague-Dawley rat hepatic microsomes at 17 mg/kg, po QD for 4 days relative to control; format: ADME, organism-based, Liver; settings: read-out: FC
Method in brief: (§1)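 Male CD rats (226–325 g, n = 3) were dosed by oral gavage once daily for 4 days as a 1% w/v aqueous methylcellulose suspension (3–6 mg/mL, 5 mL/kg). At the end of the study, a left lateral liver lobe section was placed in RNALater and homogenised in TRIzol. RNA was purified, DNase-treated and converted to cDNA, and Cyp1a1 was read on low-density TaqMan arrays.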

[2] = tested on: Rattus norvegicus; test: Dose normalized AUC in Sprague-Dawley rat at 17 mg/kg, po QD measured on day 4; format: ADME, organism-based; settings: in vivo
Method in brief: (§2)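 Male CD rats (226−325 g), n = 3, given the compound once daily by oral gavage for 4 days. Vehicle was 1% (w/v) methylcellulose aq suspension at 3−6 mg/mL, dosed at 5 mL/kg (target 15−30 mg/kg). Tail vein blood was taken on days 1 and 4 up to 24 h postdose. Blood was diluted 1:1 with water, extracted by acetonitrile protein precipitation and analysed by LC−MS/MS against calibration standards in diluted blood.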

[3] = Cmax in Sprague-Dawley rat at 17 mg/kg, po QD measured on day 4; format: ADME, organism-based; set-up: dose 17 mg/kg, route oral; settings: in vivo; method in brief: as §2
[4] = tested on: Rattus norvegicus; test: Dose normalized AUC in Sprague-Dawley rat at 17 mg/kg, po QD measured on day 1; format: ADME, organism-based; settings: in vivo; method in brief: as §2
[5] = AUC in Sprague-Dawley rat at 17 mg/kg, po QD measured on day 1; format: ADME, organism-based; settings: in vivo; method in brief: as §2
[6] = Lipophilicity, log D of the compound at pH 7.4; format: physicochemical; settings: buffer
[7] = tested on: CYP1A2; test: Induction of CYP1A2 mRNA expression in Sprague-Dawley rat hepatic microsomes at 17 mg/kg, po QD for 4 days relative to control; format: ADME, organism-based, Liver; settings: read-out: FC
[8] = AUC in Sprague-Dawley rat at 17 mg/kg, po QD measured on day 4; format: ADME, organism-based; settings: in vivo; method in brief: as §2
[9] = Cmax in Sprague-Dawley rat at 17 mg/kg, po QD measured on day 1; format: ADME, organism-based; set-up: dose 17 mg/kg, route oral; settings: in vivo; method in brief: as §2
[10] = Cmax in Sprague-Dawley rat at 22 mg/kg, po QD measured on day 1; format: ADME, organism-based; set-up: dose 22 mg/kg, route oral; settings: in vivo; method in brief: as §2
[11] = AUC in Sprague-Dawley rat at 22 mg/kg, po QD measured on day 4; format: ADME, organism-based; settings: in vivo; method in brief: as §2
[12] = tested on: Rattus norvegicus; test: Dose normalized AUC in Sprague-Dawley rat at 22 mg/kg, po QD measured on day 4; format: ADME, organism-based; settings: in vivo; method in brief: as §2
[13] = tested on: Rattus norvegicus; test: Dose normalized AUC in Sprague-Dawley rat at 22 mg/kg, po QD measured on day 1; format: ADME, organism-based; settings: in vivo; method in brief: as §2
[14] = Cmax in Sprague-Dawley rat at 22 mg/kg, po QD measured on day 4; format: ADME, organism-based; set-up: dose 22 mg/kg, route oral; settings: in vivo; method in brief: as §2
[15] = tested on: CYP1A1; test: Induction of CYP1A1 mRNA expression in Sprague-Dawley rat hepatic microsomes at 22 mg/kg, po QD for 4 days relative to control; format: ADME, organism-based, Liver; settings: read-out: FC; method in brief: as §1
[16] = Dissociation constant, pKa of the compound; format: physicochemical
[17] = AUC in Sprague-Dawley rat at 22 mg/kg, po QD measured on day 1; format: ADME, organism-based; settings: in vivo; method in brief: as §2
[18] = tested on: CYP1A2; test: Induction of CYP1A2 mRNA expression in Sprague-Dawley rat hepatic microsomes at 22 mg/kg, po QD for 4 days relative to control; format: ADME, organism-based, Liver; settings: read-out: FC

Compound | fold induction at 96 h [1] | AUC/dose [2] [kg·min/L] | Cmax [3] [ng/mL] | AUC/dose [4] [kg·min/L] | AUC [5] [ng·h/mL] | logD [6] | fold induction at 96 h [7] | AUC [8] [ng·h/mL] | Cmax [9] [ng/mL] | Cmax [10] [ng/mL] | AUC [11] [ng·h/mL] | AUC/dose [12] [kg·min/L] | AUC/dose [13] [kg·min/L] | Cmax [14] [ng/mL] | fold induction at 96 h [15] | pKa [16] | AUC [17] [ng·h/mL] | fold induction at 96 h [18]
Cc1c(-c2noc(-c3ccc(OC(C)C)c(C#N)c3)n2)cnc2c1CCN(C(CO)CO)C2 | 0.9 | 59 | 2170 | 46 | 12900 | 2.15 | 2 | 16800 | 1610 |  |  |  |  |  |  |  |  | 
Cc1c(-c2noc(-c3cnc(OC(C)C)c(C#N)c3)n2)ccc2c1CCN(C(CO)CO)C2 |  |  |  |  |  | 2.84 |  |  |  | 2100 | 28800 | 79 | 66 | 2730 | 7 | 7.3 | 24300 | 3
